# Measured values from ChEMBL document CHEMBL1157428, “Ring-closing metathesis for the synthesis of a highly G-quadruplex selective macrocyclic hexaoxazole having enhanced cytotoxic potency” (Bioorg Med Chem Lett, 2008).
# Activity calls are given as the source filed them. No cut-off for these calls is given here.
# Assays:
# Salmonidae [1] = assay: Binding affinity to salmon testes duplex DNA assessed as transition temperature
# Outline: (§1)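 Thermal melting. Salmon testes duplex DNA at 15 μM base pairs, with macrocyclic ligand at 15 μM. Telomeric d[T2G3(T2AG3)3A] at 4 μM strand, with macrocyclic ligand at 20 μM. Buffer was 10 mM EPPS pH 7.5, with KCl added to 50 mM total K+. Transition temperature was taken for DNA with and without ligand.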
# Homo sapiens [2] = species on record: Homo sapiens; assay: Effect on thermal stability of G-quadruplex human telomeric DNA sequence d[T2G3(T2AG3)3A] assessed as transition temperature; outline: as §1
# Homo sapiens [3] = species on record: Homo sapiens; assay: Binding affinity to […] human telomeric DNA sequence d[T2G3(T2AG3)3A] assessed as transition temperature; outline: as §1
# Salmonidae [4] = assay: Effect on thermal stability of salmon testes duplex DNA assessed as transition temperature; outline: as §1
# P388 = assay: Cytotoxicity against mouse P388 cells by MTT assay; type: functional, cell-based
# [5] = Cytotoxicity against human RPMI8402 cells by MTT assay; type: functional, cell-based; conditions: RPMI 8402
# [6] = Cytotoxicity against human KB3-1 cells by MTT assay; type: functional, cell-based; conditions: KB 3-1
# [7] = Cytotoxicity against human KBV1 cells by MTT assay; type: functional, cell-based; conditions: KB-V1
# [8] = Cytotoxicity against human KBH5.0 cells by MTT assay; type: functional, cell-based; conditions: KBH5.0 cell
Structure (SMILES),Activity (Salmonidae [1]),Activity (Homo sapiens [2]),Activity (Homo sapiens [3]),Activity (Salmonidae [4]),IC50 (P388) [nM],IC50 [5] [nM],IC50 [6] [nM],IC50 [7] [nM],IC50 [8] [nM]
CC(C)[C@@H]1NC(=O)c2coc(n2)-c2coc(n2)-c2coc(n2)C/C=C/c2coc(n2)-c2coc(n2)-c2coc1n2,inactive,Active,Active,inactive,45,25,38,3300,43
CC(C)[C@@H]1NC(=O)c2coc(n2)-c2coc(n2)-c2coc(n2)[C@H](C(C)C)NC(=O)c2coc(n2)-c2coc(n2)-c2coc1n2 [HEXAOXAZOLE DIVALINE],inactive,Active,Active,inactive,500,410,300,8000,500
